Source: ChEMBL document CHEMBL5712896, “Targeting EHMT2 reverses EGFR-TKI resistance in NSCLC by epigenetically regulating the PTEN/AKT signaling pathway” (2018)
Activity calls are given as the source filed them. No cut-off for these calls is given here.

Tests used:
[1] = system: PC-9; test: Induction of apoptosis in human PC-9 cells assessed as early apoptotic cells at 0.1 uM for 48 hrs by annexin V/PI staining based flow cytometric analysis relative to control; assay type: functional
Outline: (§1)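 PC9 cells given PTEN siRNA or scramble siRNA, then Erlotinib 0.1 μM for 48 h. Apoptosis by Annexin V–FITC/PI staining for 5 min at room temperature in the dark, read by flow cytometry.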

[2] = system: PC-9/ER; test: Induction of apoptosis in human PC-9/ER cells assessed as viable cells at 1 uM for 48 hrs by annexin V/PI staining based flow cytometric analysis (reference value: 91.4%); assay type: functional; conditions: read-out: Activity
[3] = system: PC-9; test: Induction of apoptosis in human PC-9 cells assessed as late apoptotic cells at 0.1 uM for 48 hrs by annexin V/PI staining based flow cytometric analysis in presence of PTEN-siRNA relative to control; assay type: functional; outline: as §1
[4] = system: PC-9/ER; test: Induction of apoptosis in human PC-9/ER cells assessed as late apoptotic cells at 1 uM for 48 hrs by annexin V/PI staining based flow cytometric analysis in presence of PTEN vector relative to control; assay type: functional
Outline: (§2)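 PC9/ER cells given a PTEN expression vector or mock vector, then Erlotinib 1 μM for 48 h. Cells stained with Annexin V–FITC/PI (5 min, room temperature, dark) and analyzed by flow cytometry.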

[5] = system: PC-9/ER; test: Induction of apoptosis in human PC-9/ER cells assessed as viable cells at 1 uM for 48 hrs by annexin V/PI staining based flow cytometric analysis in presence of […] siRNA (reference value: 92.2%); assay type: functional; conditions: read-out: Activity
[6] = system: PC-9; test: Induction of apoptosis in human PC-9 cells assessed as late apoptotic cells at 0.1 uM for 48 hrs by annexin V/PI staining based flow cytometric analysis relative to control; assay type: functional; outline: as §1
[7] = system: PC-9/ER; test: Induction of apoptosis in human PC-9/ER cells assessed as necrotic cells at 1 uM for 48 hrs by annexin V/PI staining based flow cytometric analysis relative to control; assay type: functional; outline: as §2
[8] = system: PC-9/ER; test: Induction of apoptosis in human PC-9/ER cells assessed as necrotic cells at 1 uM for 48 hrs by annexin V/PI staining based flow cytometric analysis in presence of PTEN vector relative to control; assay type: functional; outline: as §2
[9] = system: PC-9/ER; test: Induction of apoptosis in human PC-9/ER cells assessed as early apoptotic cells at 1 uM for 48 hrs by annexin V/PI staining based flow cytometric analysis (reference value: 0.9%); assay type: functional
[10] = system: PC-9/ER; test: Induction of apoptosis in human PC-9/ER cells assessed as late apoptotic cells at 1 uM for 48 hrs by annexin V/PI staining based flow cytometric analysis in presence of scramble non-target siRNA (reference value: 4.2%); assay type: functional
[11] = system: PC-9/ER; test: Induction of apoptosis in human PC-9/ER cells assessed as necrotic cells at 1 uM for 48 hrs by annexin V/PI staining based flow cytometric analysis (reference value: 2.1%); assay type: functional
[12] = system: PC-9/ER; test: Induction of apoptosis in human PC-9/ER cells assessed as early apoptotic cells at 1 uM for 48 hrs by annexin V/PI staining based flow cytometric analysis in presence of scramble non-target siRNA (reference value: 1.3%); assay type: functional
[13] = system: PC-9/ER; test: Induction of apoptosis in human PC-9/ER cells assessed as late apoptotic cells at 1 uM for 48 hrs by annexin V/PI staining based flow cytometric analysis (reference value: 5.7%); assay type: functional
[14] = system: PC-9; test: Induction of apoptosis in human PC-9 cells assessed as necrotic cells at 0.1 uM for 48 hrs by annexin V/PI staining based flow cytometric analysis in presence of PTEN-siRNA relative to control; assay type: functional; outline: as §1
[15] = system: PC-9/ER; test: Induction of apoptosis in human PC-9/ER cells assessed as viable cells at 1 uM for 48 hrs by annexin V/PI staining based flow cytometric analysis in presence of scramble non-target siRNA (reference value: 92.2%); assay type: functional; conditions: read-out: Activity
[16] = system: PC-9; test: Induction of apoptosis in human PC-9 cells assessed as early apoptotic cells at 0.1 uM for 48 hrs by annexin V/PI staining based flow cytometric analysis in presence of PTEN-siRNA relative to control; assay type: functional; outline: as §1
[17] = system: PC-9; test: Induction of apoptosis in human PC-9 cells assessed as viable cells at 0.1 uM for 48 hrs by annexin V/PI staining based flow cytometric analysis relative to control; assay type: functional; conditions: read-out: Activity; outline: as §1
[18] = system: PC-9/ER; test: Induction of apoptosis in human PC-9/ER cells assessed as early apoptotic cells at 1 uM for 48 hrs by annexin V/PI staining based flow cytometric analysis relative to control; assay type: functional; outline: as §2
[19] = system: PC-9/ER; test: Induction of apoptosis in human PC-9/ER cells assessed as late apoptotic cells at 1 uM for 48 hrs by annexin V/PI staining based flow cytometric analysis relative to control; assay type: functional; outline: as §2
[20] = system: PC-9; test: Induction of apoptosis in human PC-9 cells assessed as necrotic cells at 0.1 uM for 48 hrs by annexin V/PI staining based flow cytometric analysis relative to control; assay type: functional; outline: as §1
[21] = system: PC-9/ER; test: Induction of apoptosis in human PC-9/ER cells assessed as necrotic cells at 1 uM for 48 hrs by annexin V/PI staining based flow cytometric analysis in presence of scramble non-target siRNA (reference value: 2.3%); assay type: functional
[22] = system: PC-9/ER; test: Antitumor activity against human PC-9/ER cells xenografted in SCID mouse assessed as inhibition of tumor growth at 12.5 mg/kg, ip daily for 3 weeks; assay type: functional, organism-based
Outline: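 Male SCID mice, 7–8 weeks old, injected s.c. in the right flank with 5 × 10^6 PC9/ER cells in PBS. At an average tumor volume of 50 mm3, randomized into groups of n = 6: saline, UNC0642 2.5 mg/kg bid i.p., Erlotinib 12.5 mg/kg/day i.p., or both. Tumor volume tracked and body weight recorded; tumors weighed after sacrifice at 3 weeks.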

[23] = system: PC-9/ER; test: Antiproliferative activity against human PC-9/ER cells assessed as reduction in cell survival rate pretreated with UNC0638 followed by compound addition upto 1 uM incubated for 48 hrs by MTT assay; assay type: functional, cell-based
Outline: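 PC9/ER cells pretreated with UNC0638 (100 nM), DMSO as control, then given Erlotinib at a range of concentrations for 48 h. Viability by MTT: 4 h at 37 °C, formazan dissolved in DMSO, absorbance at 570 nm.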

[24] = system: PC-9/ER; test: Induction of apoptosis in human PC-9/ER cells assessed as viable cells at 1 uM for 48 hrs by annexin V/PI staining based flow cytometric analysis relative to control; assay type: functional; conditions: read-out: Activity; outline: as §2
[25] = system: PC-9; test: Induction of apoptosis in human PC-9 cells assessed as viable cells at 0.1 uM for 48 hrs by annexin V/PI staining based flow cytometric analysis in presence of PTEN-siRNA relative to control; assay type: functional; conditions: read-out: Activity; outline: as §1
[26] = system: PC-9/ER; test: Induction of apoptosis in human PC-9/ER cells assessed as viable cells at 1 uM for 48 hrs by annexin V/PI staining based flow cytometric analysis in presence of PTEN vector relative to control; assay type: functional; conditions: read-out: Activity; outline: as §2
[27] = system: PC-9/ER; test: Induction of apoptosis in human PC-9/ER cells assessed as necrotic cells at 1 uM for 48 hrs by annexin V/PI staining based flow cytometric analysis in presence of […] siRNA (reference value: 2.3%); assay type: functional
[28] = system: PC-9/ER; test: Induction of apoptosis in human PC-9/ER cells assessed as early apoptotic cells at 1 uM for 48 hrs by annexin V/PI staining based flow cytometric analysis in presence of […] siRNA (reference value: 1.3%); assay type: functional
[29] = system: PC-9/ER; test: Induction of apoptosis in human PC-9/ER cells assessed as late apoptotic cells at 1 uM for 48 hrs by annexin V/PI staining based flow cytometric analysis in presence of […] siRNA (reference value: 4.2%); assay type: functional
[30] = system: PC-9/ER; test: Induction of apoptosis in human PC-9/ER cells assessed as early apoptotic cells at 1 uM for 48 hrs by annexin V/PI staining based flow cytometric analysis in presence of PTEN vector relative to control; assay type: functional; outline: as §2

For `C#Cc1cccc(Nc2ncnc3cc(OCCOC)c(OCCOC)cc23)c1` [ERLOTINIB], the Activity [1] was 17.9%, the viability at 1 µM [2] was 77.8% and the Activity [3] was 6.6%. It also gave an Activity [4] of 5.7%, a viability at 1 µM [5] of 77.4% and an Activity [6] of 18.8%. It also gave an Activity [7] of 1.6%, an Activity [8] of 1.5% and an Activity [9] of 2.8%. For the same molecule, the Activity [10] was 9.8%, the Activity [11] was 4.9% and the Activity [12] was 1.3%. It also gave an Activity [13] of 14.5%, an Activity [14] of 1.6% and a viability at 1 µM [15] of 82.7%. The Activity [16] was 15.3%, the viability at 0.1 µM [17] was 58.2% and the Activity [18] was 4.9%. The Activity [19] was 6.4%, the Activity [20] was 5.1% and the Activity [21] was 6.2%. For the same molecule, the Activity [22] was “inactive”, the Activity [23] was “Active” and the viability at 1 µM [24] was 87.1%. For the same molecule, the viability at 0.1 µM [25] was 76.5%, the viability at 1 µM [26] was 70.1% and the Activity [27] was 4.5%. It also gave an Activity [28] of 0.6%, an Activity [29] of 17.5% and an Activity [30] of 22.7%.
